Reference: ChEMBL document CHEMBL4007441, “Novel Design of Heptad Amphiphiles To Enhance Cell Selectivity, Salt Resistance, Antibiofilm Properties and Their Membrane-Disruptive Mechanism” (J Med Chem, 2017)
Active and inactive are the calls of the source. The calls are words filed in the database; no cut-off is given here.

Tests used:
Staphylococcus aureus = assay: Antibacterial activity against Staphylococcus aureus ATCC 29213 after 18 hrs by broth microdilution method; format: functional; conditions: ATCC 29213, 18 h
Summary of the method: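 Broth microdilution. Exponential-phase bacteria grown in MHB at 37 °C, diluted to about 1 × 10^6 CFU/mL in MHB and mixed 1:1 with two-fold dilutions of peptide. MIC is the lowest concentration with no visible turbidity after 18 h at 37 °C. Controls were uninoculated broth and peptide-free culture. At least three repeats, duplicates each.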

Pseudomonas aeruginosa [1] = assay: Antibacterial activity against Pseudomonas aeruginosa CICC 10419 after 18 hrs by broth microdilution method; format: functional; conditions: CICC 10419, 18 h
Summary of the method: (§1)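 Broth microdilution in Mueller-Hinton broth. Exponential-phase bacteria (37 °C, 220 rpm shaking) were diluted to about 1 × 10^6 CFU/mL and mixed 1:1 with two-fold serial peptide dilutions. MIC is the lowest concentration with no visible turbidity after 18 h at 37 °C. Controls were uninoculated MHB and untreated culture. Run at least three times, two replicates each.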

Pseudomonas aeruginosa [2] = assay: Antibacterial activity against Pseudomonas aeruginosa CICC 21625 after 18 hrs by broth microdilution method; format: functional; conditions: CICC 21625, 18 h; summary of the method: as §1
Pseudomonas aeruginosa [3] = assay: Antibacterial activity against Pseudomonas aeruginosa CICC 21630 after 18 hrs by broth microdilution method; format: functional; conditions: CICC 21630, 18 h; summary of the method: as §1
Pseudomonas aeruginosa [4] = assay: Antibacterial activity against ciprofloxacin-resistant Pseudomonas aeruginosa 11411 after 18 hrs by broth microdilution method; format: functional; conditions: Pseudomonas aeruginosa, 11411, 18 h
Summary of the method: (§2)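 Broth microdilution in Mueller-Hinton broth. Exponential-phase bacteria (37 °C, 220 rpm shaking) were diluted to about 1 × 10^6 CFU/mL and mixed 1:1 with two-fold serial peptide dilutions. Controls were uninoculated MHB and untreated culture. Run at least three times, two replicates each.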

Pseudomonas aeruginosa [5] = assay: Antibacterial activity against gentamicin-resistant Pseudomonas aeruginosa 11421 after 18 hrs by broth microdilution method; format: functional; conditions: Pseudomonas aeruginosa, 11421, 18 h; summary of the method: as §2
Pseudomonas aeruginosa [6] = assay: Antibacterial activity against ceftazidime-resistant Pseudomonas aeruginosa 11431 after 18 hrs by broth microdilution method; format: functional; conditions: Pseudomonas aeruginosa, 11431, 18 h; summary of the method: as §1
Pseudomonas aeruginosa [7] = assay: Antibacterial activity against Pseudomonas aeruginosa 21328 clinical isolate after 18 hrs by broth microdilution method; format: functional; conditions: Pseudomonas aeruginosa, 21328, 18 h
Pseudomonas aeruginosa [8] = assay: Antibacterial activity against Pseudomonas aeruginosa 25349 clinical isolate after 18 hrs by broth microdilution method; format: functional; conditions: Pseudomonas aeruginosa, 25349, 18 h
RAW264.7 [9] = assay: Cytotoxicity in mouse RAW264.7 cells after 24 hrs by MTT assay; format: cell-based; conditions: raw264.7, 24 h
Pseudomonas aeruginosa [10] = assay: Drug uptake in Pseudomonas aeruginosa ATCC 27853 treated with FITC-labeled compound at MIC after 30 mins by confocal fluorescence microscopy; format: ADME; conditions: 0.5 h
Summary of the method: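 Cells were pelleted at 5,000 g for 5 min, washed three times in PBS, smeared and imaged by confocal microscopy with 488 nm excitation.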

RAW264.7 [11] = assay: Inhibition of LPS-induced NO production in mouse RAW264.7 cells at 10 mg/L after 18 hrs by Griess assay; format: functional, cell-based
Summary of the method: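 RAW264.7 cells (5 × 10^5/well) were stimulated with LPS at 100 ng/mL, with or without peptide at 10 mg/L, for 18 h at 37 °C. Nitrite in the medium was measured with Griess reagent at 540 nm against a NaNO2 standard curve. Three independent experiments.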

RAW264.7 [12] = assay: Downregulation of LPS-induced TNF-alpha level in mouse RAW264.7 cells at 10 mg/L after 18 hrs by ELISA; format: functional, cell-based
Summary of the method: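 ELISA of secreted TNF-α in culture medium of RAW264.7 cells treated 18 h with LPS 100 ng/mL alone or with peptide at 10 mg/L. Samples were run in duplicate; release was normalized to untreated controls.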

RAW264.7 [13] = assay: Inhibition of LPS-induced TLR4 negative regulation in mouse RAW264.7 cells at 10 mg/L after 18 hrs by Western blot analysis; format: functional, cell-based
Summary of the method: (§3)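 Western blot of RAW264.7 lysates after 18 h with LPS at 100 ng/mL, with or without peptide at 10 mg/L. Lysates were run on 8% or 12% SDS-PAGE, transferred to PVDF and blocked in 5% milk/TBST. Primary antibodies were applied at 4 °C overnight, then HRP secondary and ECL detection. β-actin was the loading control.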

RAW264.7 [14] = assay: Inhibition of LPS-induced IkappaB-alpha protein degradation in mouse RAW264.7 cells at 10 mg/L after 18 hrs by Western blot analysis; format: functional, cell-based; summary of the method: as §3
RAW264.7 [15] = assay: Inhibition of LPS-induced iNOS expression in mouse RAW264.7 cells at 10 mg/L after 18 hrs by Western blot analysis; format: functional, cell-based; summary of the method: as §3
Pseudomonas aeruginosa [16] = assay: Antibacterial activity against Pseudomonas aeruginosa ATCC 27853 after 18 hrs in presence of KCl by broth microdilution method; format: functional; conditions: ATCC 27853, 18 h
Summary of the method: (§4)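 Broth microdilution MIC against ATCC 27853 in Mueller-Hinton broth with added salt at final concentrations: NaCl 150 mM, KCl 4.5 mM, NH4Cl 6 µM, ZnCl2 8 µM, FeCl3 4 µM. Inoculum about 1 × 10^6 CFU/mL from exponential phase, mixed 1:1 with two-fold peptide dilutions. MIC read as no visible turbidity after 18 h at 37 °C.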

Pseudomonas aeruginosa [17] = assay: Antibacterial activity against Pseudomonas aeruginosa ATCC 27853 after 18 hrs in presence of NH4Cl by broth microdilution method; format: functional; conditions: ATCC 27853, 18 h; summary of the method: as §4
Pseudomonas aeruginosa [18] = assay: Antibacterial activity against Pseudomonas aeruginosa ATCC 27853 after 18 hrs in presence of ZnCl2 by broth microdilution method; format: functional; conditions: ATCC 27853, 18 h; summary of the method: as §4
Pseudomonas aeruginosa [19] = assay: Antibacterial activity against Pseudomonas aeruginosa ATCC 27853 after 18 hrs in presence of MgCl2 by broth microdilution method; format: functional; conditions: ATCC 27853, 18 h
Summary of the method: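 Broth microdilution MIC in MHB against the reference strain. About 1 × 10^6 CFU/mL exponential-phase inoculum mixed 1:1 with two-fold peptide dilutions in medium containing 1 mM MgCl2 (final). Lowest concentration with no visible turbidity after 18 h at 37 °C.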

Pseudomonas aeruginosa [20] = assay: Antibacterial activity against Pseudomonas aeruginosa ATCC 27853 after 18 hrs in presence of FeCl3 by broth microdilution method; format: functional; conditions: ATCC 27853, 18 h; summary of the method: as §4
Pseudomonas aeruginosa [21] = assay: Antibiofilm activity in Pseudomonas aeruginosa ATCC 27853 assessed as reduction in biomass after 24 hrs by crystal violet staining-based method; format: functional
Summary of the method: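 Overnight culture was diluted 1:100 and grown 24 h at 37 °C to form biofilms. Loose cells were removed and fresh broth added with peptide at 1×, 4× or 8× MIC for another 24 h. Biofilms were stained with 0.1% crystal violet for 10 min, washed, and dye extracted in 95% ethanol before reading absorbance. Results are % of untreated biofilm; three repeats in duplicate, mean ± SD.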

Pseudomonas aeruginosa [22] = assay: Antibiofilm activity against Pseudomonas aeruginosa ATCC 27853 assessed as reduction in cell density of biofilm at 4 times MIC after 1 hr by SEM analysis; format: functional
Summary of the method: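 Biofilm imaging: biofilms grown on sterile coverslips in 12-well wells were treated with peptides at 4 × MIC for 1 h, then fixed overnight in 2.5% glutaraldehyde and viewed by SEM. Untreated control. At least three repeats.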

Escherichia coli = assay: microbe, parasite or virus in culture; conditions: ATCC 25922, 18 h
Lipopolysaccharide (LPS) = assay: Inhibition of BODIPY-TR-cadaverine binding to Pseudomonas aeruginosa 10 LPS by fluorescence spectrophotometric analysis

Row | Substance | MIC (Staphylococcus aureus) | MIC (Pseudomonas aeruginosa [1]) | MIC (Pseudomonas aeruginosa [2]) | MIC (Pseudomonas aeruginosa [3]) | MIC (Pseudomonas aeruginosa [4]) | MIC (Pseudomonas aeruginosa [5]) | MIC (Pseudomonas aeruginosa [6]) | MIC (Pseudomonas aeruginosa [7]) | MIC (Pseudomonas aeruginosa [8]) | CC10 (RAW264.7 [9]) | Drug uptake (Pseudomonas aeruginosa [10]) | inhibition (RAW264.7 [11]) | Activity (RAW264.7 [12]) | inhibition (RAW264.7 [13]) | inhibition (RAW264.7 [14]) | inhibition (RAW264.7 [15]) | MIC (Pseudomonas aeruginosa [16]) | MIC (Pseudomonas aeruginosa [17]) | MIC (Pseudomonas aeruginosa [18]) | MIC (Pseudomonas aeruginosa [19]) | other results
1 | H-LRRLRRRWWRRRLRRL-NH2 | 8 µg/mL | 16 µg/mL | 16 µg/mL | 8 µg/mL | 8 µg/mL | 16 µg/mL | 16 µg/mL | 32 µg/mL | 16 µg/mL | 128 µg/mL | Active | Active | Active | Active | Active | Active | 8 µg/mL | 8 µg/mL | 8 µg/mL | 32 µg/mL | MIC (Pseudomonas aeruginosa [20]): 8 µg/mL; Activity (Pseudomonas aeruginosa [21]): Dose-dependent effect; Activity (Pseudomonas aeruginosa [22]): Active; MIC (Escherichia coli): 16 µg/mL; Activity (Lipopolysaccharide (LPS)): Dose-dependent effect
2 | H-LRRLRRRWWWRRRLRRL-NH2 | 8 µg/mL | 8 µg/mL | 8 µg/mL | 4 µg/mL | 4 µg/mL | 8 µg/mL | 4 µg/mL | 4 µg/mL | 4 µg/mL | 256 µg/mL | Active | Active | Active | Active | Active | Active | 4 µg/mL | 4 µg/mL | 8 µg/mL | 16 µg/mL | MIC (Pseudomonas aeruginosa [20]): 4 µg/mL; Activity (Pseudomonas aeruginosa [21]): Dose-dependent effect; Activity (Pseudomonas aeruginosa [22]): Active; MIC (Escherichia coli): 4 µg/mL; Activity (Lipopolysaccharide (LPS)): Dose-dependent effect
